Experimental data from ChEMBL document CHEMBL1126153, “Synthesis and biological activity of certain alkyl 5-(alkoxycarbonyl)-1H-benzimidazole-2-carbamates and related derivatives: a new class of potential antineoplastic and antifilarial agents” (J Med Chem, 1992).

Tests used:
Brugia pahangi [1] = test: Antifilarial activity measured against the adult worms of Brugia pahangi in jirds by subcutaneous administration; set-up: concentration or dose not given beside the values
L1210 [2] = test: In vitro test against L1210 murine leukemia cell growth rate at 10 uM concentration; format: functional, Mus musculus
In short: (§1)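 L1210 cells were grown in static suspension culture in Fischer's medium with test compound, and counted twice daily over 3 days. Growth rate is the control population doubling time (average 12 h) divided by the treated doubling time, as a % of control. The IC50 is the concentration that reduces the growth rate to 50% of control.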

Brugia pahangi [3] = test: Antifilarial activity measured against the adult worms of Brugia pahangi in jirds by subcutaneous administration; format: functional; set-up: concentration or dose not given beside the values
In short: (§2)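 Jirds carrying implanted adult worms (three to five per group) were dosed once daily for 5 consecutive days, or on day 1 only where noted. Dosing was subcutaneous or oral, with drug as a solution or suspension in aqueous 1% (hydroxyethyl)cellulose plus 0.1% Tween 80. Survivors were necropsied 55 to 70 days after the first dose and searched for adult worms. Counts are given as % of control.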

L1210 [4] = test: In vitro for its inhibitory activity against L1210 murine leukemia cell growth; format: functional, cell-based; conditions: Mus musculus
In short: as §1

Brugia pahangi [5] = test: Antifilarial activity was measured against the adult worms of Brugia pahangi in jirds by subcutaneous administration at a dose of 12.5 mg/kg/day; format: functional
In short: as §2

Homo sapiens [6] = species: Homo sapiens; test: Compound was tested in vitro for its inhibitory activity against human epidermoid carcinoma cell (H. Ep. 2) growth at a concentration of 10 uM; format: functional; conditions: HEp-2
Brugia pahangi [7] = test: Antifilarial activity was measured against the adult worms of Brugia pahangi in jirds by subcutaneous administration at a dose of 1.6 mg/kg/day; format: functional
In short: as §2

Homo sapiens [8] = species: Homo sapiens; test: Compound was tested in vitro against human epidermoid carcinoma cell (H. Ep. 2) growth rate at a concentration of 10 uM; format: functional
Brugia pahangi [9] = test: Antifilarial activity was measured against the adult worms of Brugia pahangi in jirds by subcutaneous administration at a dose of 6.2 mg/kg/day; format: functional
In short: as §2

Brugia pahangi [10] = test: Antifilarial activity was measured against the adult worms of Brugia pahangi in jirds by oral administration at a dose of 100 mg/kg/day; format: functional
In short: as §2

Brugia pahangi [11] = test: Antifilarial activity was measured against the adult worms of Brugia pahangi in jirds by subcutaneous administration at a concentration of 100 mg/kg/day
Acanthocheilonema viteae [12] = test: Antifilarial activity was measured against the adult worms of Acanthocheilonema viteae in jirds by oral administration at a concentration of 100 mg/kg/day; format: functional
In short: as §2

Acanthocheilonema viteae [13] = test: Antifilarial activity was measured against the adult worms of Acanthocheilonema viteae in jirds by subcutaneous administration at a concentration of 50 mg/kg/day; format: functional
In short: as §2

L1210 [14] = test: Compound was tested in vitro against L1210 murine leukemia cell growth rate at a concentration of 100 uM; format: functional, Mus musculus
In short: as §1

Acanthocheilonema viteae [15] = test: Antifilarial activity was measured against the adult worms of Acanthocheilonema viteae in jirds by subcutaneous administration at a dose of 15.6 mg/kg/5 days; format: functional; conditions: in the assay text read “1.56 mg/kg/5 days” for “15.6 mg/kg/5 days”
In short: as §2

Brugia pahangi [16] = test: Antifilarial activity was measured against the adult worms of Brugia pahangi in jirds by subcutaneous administration at a dose of 6.5 mg/kg/day; format: functional
In short: as §2

L1210 [17] = test: Compound was tested in vitro for its inhibitory activity against L1210 murine leukemia cell growth at a concentration of 100 uM; format: functional, cell-based; conditions: Mus musculus
In short: as §1

Brugia pahangi [18] = test: Antifilarial activity was measured against the adult worms of Brugia pahangi in jirds by subcutaneous administration at a dose of 100 mg/Kg/day; format: functional
In short: as §2

Brugia pahangi [19] = test: Antifilarial activity was measured against the adult worms of Brugia pahangi in jirds by subcutaneous administration at a dose of 25 mg/Kg/day; format: functional
In short: as §2

Brugia pahangi [20] = test: Antifilarial activity was measured against the adult worms of Brugia pahangi in jirds by subcutaneous administration at a dose of 6.2 mg/Kg/day; format: functional
In short: as §2

Brugia pahangi [21] = test: Antifilarial activity was measured against the adult worms of Brugia pahangi in jirds by subcutaneous administration at a concentration of 12.5 mg/Kg/day
Brugia pahangi [22] = test: Antifilarial activity was measured against the adult worms of Brugia pahangi in jirds by subcutaneous administration at a concentration of 25 mg/Kg/day
Brugia pahangi [23] = test: Antifilarial activity was measured against the adult worms of Brugia pahangi in jirds by subcutaneous administration at a dose of 50 mg/kg/day; format: functional
In short: as §2

Acanthocheilonema viteae [24] = test: Antifilarial activity was measured against the adult worms of Acanthocheilonema viteae in jirds by oral administration at a dose of 100 mg/kg/5 days; format: functional
In short: as §2

Brugia pahangi [25] = test: Antifilarial activity was measured against the adult worms of Brugia pahangi in jirds by subcutaneous administration at a dose of 100 mg/kg/day; format: functional
In short: as §2

Brugia pahangi [26] = test: Antifilarial activity was measured against the adult worms of Brugia pahangi in jirds by subcutaneous administration at a dose of 25 mg/kg/day

COC(=O)Nc1nc2cc(C(=O)N(C)C)ccc2[nH]1
Control (Brugia pahangi [1]): 95%
Control (L1210 [2]): 88%

COC(=O)Nc1nc2cc(C(=O)OCCC(C)C)ccc2[nH]1
Control (Brugia pahangi [3]): 69%
IC50 (L1210 [4]): 10 µM
Control (L1210 [2]): 60%

CCOC(=O)c1ccc2[nH]c(NC(=O)OC)nc2c1
Control (Brugia pahangi [5]): 6%
IC50 (Homo sapiens [6]): 240 nM
Control (Brugia pahangi [7]): 100%
Control (Homo sapiens [8]): 0%
Control (Brugia pahangi [3]): 0%
IC50 (L1210 [4]): 2.8 µM
Control (L1210 [2]): 0%

COC(=O)Nc1nc2cc(C(=O)OC(C)C)ccc2[nH]1
Control (Brugia pahangi [5]): 0%
IC50 (Homo sapiens [6]): 220 nM
Control (Brugia pahangi [7]): 51%
Control (Brugia pahangi [1]): 0%
Control (Homo sapiens [8]): 0%
Control (Brugia pahangi [9]): 18%
Control (Brugia pahangi [10]): 100%
IC50 (L1210 [4]): 0.7 µM
Control (L1210 [2]): 0%

COC(=O)Nc1nc2cc(C(=O)N3CCN(C)CC3)ccc2[nH]1
Control (Brugia pahangi [11]): 101%
Control (L1210 [2]): 100%

C=CCOC(=O)c1ccc2[nH]c(NC(=O)OC)nc2c1
Control (Brugia pahangi [3]): 87%
IC50 (L1210 [4]): > 10 µM
Control (L1210 [2]): 75%

CCCOC(=O)Nc1nc2cc(C(=O)OCCC)ccc2[nH]1
Control (Brugia pahangi [3]): 85%
IC50 (L1210 [4]): 8.2 µM
Control (L1210 [2]): 36%

COC(=O)Nc1nc2cc(C(=O)c3cccs3)ccc2[nH]1 [NOCODAZOLE]
IC50 (Homo sapiens [6]): 33 nM
Control (Homo sapiens [8]): 0%
IC50 (L1210 [4]): 0.038 µM
Control (L1210 [2]): 0%

COC(=O)Nc1nc2cc(C(=O)NCC(C)(C)C)ccc2[nH]1
Control (Acanthocheilonema viteae [12]): 54%
Control (Acanthocheilonema viteae [13]): 0%
Control (Brugia pahangi [1]): 50%
Control (Brugia pahangi [11]): 0%
IC50 (L1210 [4]): 8.6 µM
Control (L1210 [2]): 48%

COC(=O)Nc1nc2cc(C(=O)OCC3CC3)ccc2[nH]1
Control (Brugia pahangi [3]): 69%
IC50 (L1210 [4]): 6.9 µM
Control (L1210 [2]): 45%

CCOC(=O)Nc1nc2cc(C(=O)O)ccc2[nH]1
Control (L1210 [14]): 100%
Control (Brugia pahangi [3]): 90%

COC(=O)Nc1nc2cc(C(=O)Nc3ccc(F)cc3)ccc2[nH]1
Control (Brugia pahangi [1]): 67%
Control (L1210 [2]): 92%

COC(=O)Nc1nc2cc(NC(=O)c3cccc(F)c3)ccc2[nH]1
Control (L1210 [2]): 100%

O=C(Nc1nc2cc(C(=O)OCC3CC3)ccc2[nH]1)OCC1CC1
Control (Brugia pahangi [3]): 72%
IC50 (L1210 [4]): 2.2 µM
Control (L1210 [2]): 24%

COC(=O)Nc1nc2cc(C(=O)Nc3ccc(C(F)(F)F)cc3)ccc2[nH]1
Control (Brugia pahangi [1]): 77%
Control (L1210 [2]): 100%

COC(=O)Nc1nc2cc(C(=O)OCc3cccs3)ccc2[nH]1
IC50 (Homo sapiens [6]): 2300 nM
Control (Homo sapiens [8]): 0%
Control (Brugia pahangi [3]): 71%
Control (L1210 [2]): 93%

COC(=O)Nc1nc2cc(C(=O)N3CCNCC3)ccc2[nH]1
Control (Brugia pahangi [1]): 55%

CCOC(=O)Nc1nc2cc(C(=O)OCC)ccc2[nH]1
IC50 (Homo sapiens [6]): 290 nM
Control (Homo sapiens [8]): 0%
Control (Brugia pahangi [3]): 62%
IC50 (L1210 [4]): 0.76 µM
Control (L1210 [2]): 0%

COC(=O)Nc1nc2cc(C(=O)NC(C)C)ccc2[nH]1
Control (Brugia pahangi [5]): 0%
IC50 (Homo sapiens [6]): 1600 nM
Control (Brugia pahangi [7]): 94%
Control (Homo sapiens [8]): 0%
Control (Acanthocheilonema viteae [15]): 57%
Control (Brugia pahangi [16]): 4%
Control (Brugia pahangi [3]): 0%
Control (Brugia pahangi [10]): 110%
IC50 (L1210 [4]): 2 µM
Control (L1210 [2]): 0%

CCN(CC)C(=O)N1CCN(C(=O)c2ccc3[nH]c(NC(=O)OC)nc3c2)CC1
Control (Brugia pahangi [1]): 100%
Control (L1210 [2]): 100%

COC(=O)Nc1nc2cc(C(=O)OCCC(C)CC(C)(C)C)ccc2[nH]1 (stereo unspecified)
Control (Brugia pahangi [3]): 85%
IC50 (L1210 [4]): 0.74 µM
Control (L1210 [2]): 0%

COC(=O)Nc1nc2cc(NC(=O)c3ccccc3F)ccc2[nH]1
Control (Brugia pahangi [1]): 116%
Control (L1210 [14]): 0%
IC50 (L1210 [17]): 14 µM

C#CCOC(=O)c1ccc2[nH]c(NC(=O)OC)nc2c1
Control (Brugia pahangi [3]): 79%
IC50 (L1210 [4]): 10 µM
Control (L1210 [2]): 58%

CCCOC(=O)c1ccc2[nH]c(NC(=O)OC)nc2c1
Control (Brugia pahangi [11]): 100%
IC50 (L1210 [4]): 7.4 µM
Control (L1210 [2]): 38%

CC(C)OC(=O)Nc1nc2cc(C(=O)OC(C)C)ccc2[nH]1
IC50 (Homo sapiens [6]): 390 nM
Control (Homo sapiens [8]): 0%
Control (Brugia pahangi [3]): 87%
IC50 (L1210 [4]): 0.73 µM
Control (L1210 [2]): 0%

COC(=O)Nc1nc2cc(C(=O)O)ccc2[nH]1
Control (Brugia pahangi [18]): 0%
Control (L1210 [2]): 100%

COC(=O)Nc1nc2cc(C(=O)N3CCOCC3)ccc2[nH]1
Control (L1210 [14]): 0%
IC50 (L1210 [17]): 60 µM

COC(=O)Nc1nc2cc(C(=O)OCc3ccc(F)cc3)ccc2[nH]1
Control (Brugia pahangi [3]): 83%

COC(=O)Nc1nc2cc(C(=O)OC)ccc2[nH]1
Control (Brugia pahangi [19]): 53%
IC50 (Homo sapiens [6]): 1100 nM
Control (Brugia pahangi [20]): 79%
Control (Homo sapiens [8]): 0%
Control (Brugia pahangi [21]): 12%
Control (Brugia pahangi [22]): 4%
IC50 (L1210 [4]): 5 µM
Control (L1210 [2]): 50%

COC(=O)Nc1nc2cc(C(=O)N3CCN(C(=O)N(C)C)CC3)ccc2[nH]1
Control (Brugia pahangi [1]): 94%

CCNC(=O)c1ccc2[nH]c(NC(=O)OC)nc2c1
Control (Brugia pahangi [23]): 0%
IC50 (Homo sapiens [6]): 6000 nM
Control (Acanthocheilonema viteae [24]): 80%
Control (Brugia pahangi [25]): 0%
Control (Homo sapiens [8]): 0%
Control (Brugia pahangi [26]): 0%
Control (Brugia pahangi [10]): 89%
IC50 (L1210 [4]): 10 µM
Control (L1210 [2]): 41%

COC(=O)Nc1nc2cc(NC(=O)c3ccc(F)cc3)ccc2[nH]1
Control (Brugia pahangi [1]): 133%

COC(=O)Nc1nc2cc(C(=O)OCC(C)(C)C)ccc2[nH]1
Control (Brugia pahangi [3]): 82%
